This is a sample that favours compounds with a hit; in the whole collection about 0.74% have one here.
ASAP1 inh – inhibitors of human ASAP1 ArfGAP activity | Q9ULH1 | ASAP1-stimulated ARF1 GTP hydrolysis, GDP FP detection | inhibition, % at 16.5 µM | 360,000 compounds, 0.19% hits | AID 624377; in the data active = inhibition above about 25%
DDE Tn7 FP inh – DD(E)-Tn7 binding inhibition, primary FP screen. AID 720508. 370,000 compounds, 0.13% hits. FP displacement of FITC-Tn7 peptide from fibrin DD(E); 0% = median of compound wells per plate. inhibition, % at 8.3 µM;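 active = inhibition above the mean of compounds falling within the control limits plus 3 SD of them, cut at about 14% in these data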
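Assay system: human fibrin DD(E). Input: DD(E) 2 µM final. Medium: Tris buffer with calcium and detergent, pH 7.8. Compound dosing: single point at 8.3 µM. Timing: 10 min plus 3 h, room temperature. Technique: fluorescence polarization of the labelled Tn7 tracer. Read-out: percent inhibition. Replicates: singlicate testing.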
DDE Tn6 FP inh – DD(E)-Tn6 binding inhibition, primary FP screen | P02675 | Fibrin DD(E) TRITC-Tn6 fluorescence polarization displacement | inhibition, % at 8.3 µM | 370,000 compounds, 0.21% hits;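 active = inhibition above a per-campaign cutoff: mean of compounds within control limits plus 3 SD, cut at about 15% in these data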
ARFGAP1 inh – rat ARFGAP1 inhibition. Q62848. Arfgap1-stimulated ARF1 GTP hydrolysis, GDP FP detection. inhibition, % at 16.5 µM. 360,000 compounds, 0.26% hits. AID 651572;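 active = inhibition above a per-plate limit, mean inhibition of low control wells plus 3 SD, cut at about 25% in these data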
Target sequence (Q62848 1-136 limits assumed): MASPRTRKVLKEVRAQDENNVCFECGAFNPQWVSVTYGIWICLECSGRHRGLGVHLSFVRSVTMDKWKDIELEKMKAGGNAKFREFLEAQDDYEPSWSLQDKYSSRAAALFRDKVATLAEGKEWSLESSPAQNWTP
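Assay system: Rat Arfgap1 GAP domain (His6, aa 1-136), purified enzyme | Buffer or medium: HEPES 25 mM pH 7.5, NaCl 150 mM, MgCl2, DTT | Schedule: GTP hydrolysis reaction 2 h at 25 °C | Signal: FP of antibody-bound GDP Alexa 633 tracer, ex 620/em 688 nm | Measure: Percent inhibition of Arfgap1-stimulated GTP hydrolysis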
ARFGAP1 inh conf – rat ARFGAP1 inhibition, confirmed; shares compounds with ARFGAP1 inh; ARFGAP1-stimulated ARF1 GTP hydrolysis, GDP tracer FP; inhibition, % at 16.5 µM; 890 compounds, 30% hits; AID 651608;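 active = average inhibition over triplicates above the hit cutoff set in the earlier primary screen, cut at about 25% in these data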
Target sequence (Q62848 whole entry, looked up): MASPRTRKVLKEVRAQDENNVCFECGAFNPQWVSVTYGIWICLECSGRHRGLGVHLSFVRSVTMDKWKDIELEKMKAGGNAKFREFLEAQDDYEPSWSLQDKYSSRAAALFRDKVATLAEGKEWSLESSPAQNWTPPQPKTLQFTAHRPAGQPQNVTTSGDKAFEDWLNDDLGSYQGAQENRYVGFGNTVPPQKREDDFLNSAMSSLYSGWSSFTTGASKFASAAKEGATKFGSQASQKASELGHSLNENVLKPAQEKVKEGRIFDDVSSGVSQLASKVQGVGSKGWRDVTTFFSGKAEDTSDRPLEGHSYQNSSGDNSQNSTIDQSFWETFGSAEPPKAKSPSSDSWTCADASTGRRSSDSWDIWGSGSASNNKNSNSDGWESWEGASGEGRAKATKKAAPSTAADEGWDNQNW
Numbers stand for hits; - = inactive; . = no result shown.

SMILES | ASAP1 inh | DDE Tn7 FP inh | DDE Tn6 FP inh | ARFGAP1 inh | ARFGAP1 inh conf
Cc1cccc(C(=O)Nc2ccc(C(=O)/C=C/c3cccnc3)cc2)c1 | - | - | - | - | .
COc1ccccc1/C=N/NC(=O)c1ccc(Br)cc1 | - | - | - | - | .
COC(=O)C1CN(Cc2cn(Cc3ccccc3)nn2)CCS(=O)(=O)N1Cc1ccc(Cl)cc1 (stereo unspecified) | . | - | - | . | .
Cc1cccc(C)c1OCC(=O)N(Cc1cccs1)C1CCS(=O)(=O)C1 (stereo unspecified) | - | - | - | - | .
Nc1cccc(-c2nc3cc(S(=O)(=O)c4ccc5oc(-c6cccc(N)c6)nc5c4)ccc3o2)c1 | - | - | - | 26 | -
OC(CNCC1CCCO1)Cn1c2ccc(Cl)cc2c2cc(Cl)ccc21 (stereo unspecified) | - | - | - | - | .
COC(=O)[C@]12C[C@H](CC(=O)NCc3ccc(OC)c(OC)c3)C(=O)N(Cc3ccco3)C1=C[C@H](C(C)C)O[C@@H]2C1CC1 | . | - | - | . | .
COc1cccc(/C=C/c2nc3c(cnn3-c3ccccc3)c(=O)[nH]2)c1 | - | - | - | 28 | -
COc1ccc(NC(=O)c2ccc(NC(=O)COC(=O)CC(NC(=O)c3ccccc3Cl)c3ccccc3)cc2)cc1 (stereo unspecified) | - | - | - | 26 | -
COc1ccc(CN(C(=O)c2ccc(C)cc2)c2cccc(N)c2)cc1 | - | - | - | - | .
COc1ccc(C(c2oc(CO)cc(=O)c2O)c2oc(CO)cc(=O)c2O)cc1OC | - | - | - | 27 | -
O=C1c2ccccc2C(=O)c2c(NCc3cccnc3)cccc21 | - | - | - | - | .
C#CCNC(=O)C[C@@H]1C(=O)N(CC=C)/C2=C/CCCCC[C@]21C(=O)OCC | . | - | - | . | .
O=C(Nc1ccc(OC(F)(F)F)cc1)C1CCCN(C(=O)c2ccc(Cl)cc2)C1 (stereo unspecified) | - | - | - | 25 | -
O=C(NN=Cc1ccc(-c2ccccc2)cc1)c1cc(-c2ccc(Cl)cc2)n[nH]1 | . | - | - | . | .
O=C(Nc1ccccc1N1CCCC1)c1cc(Cl)ccc1Cl | - | - | - | - | .
CCCOc1ccc(OCCNC2CCCC2)cc1 | - | - | - | 26 | -
CC(=O)Nc1ccc(SC(Sc2ccc(NC(C)=O)cc2)c2ccccc2)cc1 | - | - | - | 30 | -
COc1ccc(-c2nc3cc(NC(=O)Cc4ccc(OC)c(OC)c4)ccc3o2)cc1 | - | - | - | 25 | -
Oc1ccc(/C=C/c2ccc3cccc(O)c3n2)cc1Br | - | - | - | 28 | -
CC(C)Cn1c(N)c(C(=O)CSc2nc3ncc(Cl)cc3[nH]2)c(=O)n(C)c1=O | - | - | - | 25 | -
CCN1CCN(c2ccc(S(=O)(=O)N3CCOCC3)cc2NC(=O)/C=C/c2ccc([N+](=O)[O-])cc2)CC1 | - | - | - | 37 | 37
O=C(COC(=O)c1ccccc1F)Nc1ccc(S(=O)(=O)N2CCOCC2)cc1 | - | - | - | 27 | -
COc1ccc(C)cc1NC(=O)CSc1nnc(-c2n[nH]c3c2CCC3)n1N | . | - | - | . | .
O=C1CCC(c2ccccc2)(c2ccccc2)CC1 | - | - | - | 28 | -
SMILES | ASAP1 inh | DDE Tn7 FP inh | DDE Tn6 FP inh | ARFGAP1 inh | ARFGAP1 inh conf
Clc1cccc(CNc2nc(-c3cccnc3)nc3ccccc23)c1 | - | - | - | 32 | 27
Cc1cc(C)c2c(N)c(C(=O)Nc3ccccc3Br)sc2n1 | - | - | - | - | .
O=c1c(C(c2ccc(F)cc2)c2c(O)nc3n(c2=O)CCS3)c(O)nc2n1CCS2 | - | - | - | 26 | -
Cc1cc(=O)oc2cc(OCc3ccc(C(=O)OCC(=O)Nc4ccccc4OC(F)F)cc3)ccc12 | - | - | - | 42 | 50
c1ccc2c(N3CCCCC3)ncnc2c1 | - | - | - | 27 | -
COC(=O)[C@]1(C#N)CC(=O)N(Cc2ccc(Cl)cc2)[C@@H]1c1ccccc1 | . | - | - | . | .
COC(=O)Cn1nc(-c2ccccc2)c2cccc(C(F)(F)F)c21 | . | - | - | . | .
O=C(Nc1ccc(Cl)cc1)OCc1cn(-c2ccc(Cl)cc2)nn1 | 78 | - | - | 68 | 53
Cc1ccc2nc(-c3ccc(SCC(=O)Nc4nc(C)cs4)nc3)[nH]c2c1 | - | - | - | 25 | 33
O=c1[nH]nc(Cc2ccc(Cl)cc2Cl)c2ccccc12 | - | - | - | - | .
Cc1cc(C)cc(C(=O)OCCN(C)C2CN(Cc3cn(Cc4ccc([N+](=O)[O-])cc4)nn3)S(=O)(=O)C2)c1 (stereo unspecified) | . | - | - | . | .
Cc1ccc(Nc2ncccc2C(=O)NCc2cccs2)c(C)c1 | - | - | - | - | .
CCCCN(C(=O)c1c(C)noc1C)c1c(N)n(CCCC)c(=O)[nH]c1=O | - | - | - | - | .
CCCC1CCC2(CC1)CCC2OC(=S)Nc1ccc(I)cc1 (stereo unspecified) | . | - | - | . | .
O=C1CC(N2CCC(c3nc4ccccc4s3)CC2)C(=O)N1Cc1ccccc1 (stereo unspecified) | - | - | - | 37 | -
O=C(NC(=S)Nc1ccc2c(c1)OCCO2)c1ccccc1 | - | - | - | 25 | -
CNC(=O)[C@@H]1CC=C[C@@H]2CCN(c3ccccc3)C(=O)[C@@H]21 | . | - | - | . | .
CCOC(=O)N1C(=O)C[C@](Sc2ccc(OC)cc2)(C(=O)N(C)C)[C@H]1c1ccc(OC)cc1 | . | - | - | . | .
Cc1cc2cc(CNC(=O)CCC(=O)O)ccc2n1C | - | - | - | - | .
CC(COc1ccc(C#N)c(F)c1)CN1CCC(C(O)(c2ccccc2)c2ccccc2)CC1 (stereo unspecified) | . | - | - | . | .
O=C(Nc1ccccc1N1CCCCC1)c1ccc(-c2ccc(Cl)cc2)o1 | - | - | - | 27 | -
O=c1c(C(c2ccc(Cl)cc2)c2c(O)nc3n(c2=O)CCS3)c(O)nc2n1CCS2 | - | - | - | - | .
COC(=O)C[C@H]1CC[C@@H]2[C@@H](COc3ccc(NC(=O)c4ccno4)cc3C(=O)N2C)O1 | . | - | - | . | .
CC(c1ccccc1)N1C(=O)c2cccnc2C1=O (stereo unspecified) | - | - | - | - | .
COCCCNC(=O)C[C@H]1C[C@@]2(C(=O)OC)C(=C[C@H](C(C)C)O[C@@H]2C2CC2)N(CCC2=CCCCC2)C1=O | . | - | - | . | .
SMILES | ASAP1 inh | DDE Tn7 FP inh | DDE Tn6 FP inh | ARFGAP1 inh | ARFGAP1 inh conf
CC(=O)Nc1ccc(NC(=O)C2CCCN(C(=O)c3ccc(Cl)cc3)C2)cc1 (stereo unspecified) | - | - | - | - | .
O=C(COC(=O)c1ccc(O)cc1)Nc1cc(S(=O)(=O)N2CCCCCC2)ccc1Cl | - | - | - | 26 | -
CN(c1ccccc1)S(=O)(=O)c1ccc(Cl)c(C(=O)Nc2nc3ccccc3[nH]2)c1 | - | - | - | - | .
Cc1cc(NC(=O)NC(=O)c2ccccc2NC(=O)CN(C)C)ccc1Oc1ncc(Br)cn1 | - | - | - | 31 | -
Cc1ccccc1OCC(=O)N(Cc1cccs1)C1CCS(=O)(=O)C1 (stereo unspecified) | - | - | - | 25 | -
Cc1nc2ccc(C(=O)N3c4ccccc4N=C(c4ccc(C(F)(F)F)cc4)C3C(=O)NC(C)(C)C)cc2[nH]1 (stereo unspecified) | - | - | - | 26 | -

High-throughput results: PubChem, The Scripps Research Institute Molecular Screening Center
